Data taken from ChEMBL document CHEMBL3045116, “Synthesis and biological evaluation of 2-(5-substituted-1-((diethylamino)methyl)-2-oxoindolin-3-ylidene)-N-substituted-hydrazinecarbothioamides” (Med Chem Res, 2013).

Experiments:
Human alphaherpesvirus 1 [1] = experiment: Antiviral activity against acyclovir-resistant thymidine kinase negative Human herpesvirus 1 strain KOS infected human HEL cells assessed as reduction of virus-induced cytopathic effect after 3 days by colorimetric formazan-based MTS assay; assay type: functional, organism-based; conditions: Human alphaherpesvirus 1, KOS, 72 h
Procedure, shortened: (§1)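 Confluent cell monolayers were infected with 100 CCID50 of virus, and serial dilutions of compound were added at the time of infection.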

[2] = tested on: Vesicular stomatitis virus; experiment: Antiviral activity against Vesicular stomatitis virus infected human HEL cells assessed as reduction of virus-induced cytopathic effect after 3 days by colorimetric formazan-based MTS assay; assay type: functional, organism-based; conditions: 72 h; procedure, shortened: as §1
Vaccinia virus = experiment: Antiviral activity against Vaccinia virus infected human HEL cells assessed as reduction of virus-induced cytopathic effect after 3 days by colorimetric formazan-based MTS assay; assay type: functional, organism-based; conditions: Orthopoxvirus vaccinia, 72 h; procedure, shortened: as §1
[3] = Cytotoxicity against Homo sapiens (human) HEL cells assessed as change in cellular morphology; assay type: cell-based
Human alphaherpesvirus 1 [4] = experiment: Antiviral activity against Human herpesvirus 1 strain KOS infected human HEL cells assessed as reduction of virus-induced cytopathic effect after 3 days by colorimetric formazan-based MTS assay; assay type: functional, organism-based; conditions: Human alphaherpesvirus 1, KOS, 72 h; procedure, shortened: as §1
Human alphaherpesvirus 2 = experiment: Antiviral activity against Human herpesvirus 2 strain G infected human HEL cells assessed as reduction of virus-induced cytopathic effect after 3 days by colorimetric formazan-based MTS assay; assay type: functional, organism-based; conditions: Human alphaherpesvirus 2, strain G, 72 h; procedure, shortened: as §1
Influenza B virus = experiment: Antiviral activity against Influenza B virus infected in MDCK cells assessed as reduction of virus-induced cytopathic effect after 3 days by colorimetric formazan-based MTS assay; assay type: functional, organism-based; conditions: 72 h; procedure, shortened: as §1
Influenza A virus H3N2 = experiment: Antiviral activity against Influenza A virus H3N2 infected MDCK cells assessed as reduction of virus-induced cytopathic effect after 3 days by colorimetric formazan-based MTS assay; assay type: functional, organism-based; conditions: 72 h; procedure, shortened: as §1
Influenza A virus = experiment: Antiviral activity against Unidentified Influenza A virus (H1N1) infected MDCK cells assessed as reduction of virus-induced cytopathic effect after 3 days by colorimetric formazan-based MTS assay; assay type: functional, organism-based; conditions: 72 h; procedure, shortened: as §1
[5] = (§2) Cytotoxicity against MDCK cells assessed as change in cellular morphology; assay type: cell-based, Canis lupus familiaris; conditions: dog, MDCK cells
Procedure, shortened: (§3)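 Uninfected cells were exposed to compound in parallel with the antiviral cultures. The read-out is the minimum cytotoxic concentration that causes a microscopically detectable alteration of normal cell morphology.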

MDCK = experiment: as §2; assay type: cell-based, Canis lupus familiaris; conditions: dog, mdck; procedure, shortened: as §3
Felid alphaherpesvirus 1 = experiment: Antiviral activity against Felid herpesvirus 1 infected cat CRFK cells assessed as reduction of virus-induced cytopathic effect after 3 days by colorimetric formazan-based MTS assay; assay type: functional, organism-based; conditions: Felid alphaherpesvirus 1, CRFK, 72 h
Procedure, shortened: (§4)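 Cells grown to confluency in 96-well plates ([…], Vero for lines 9–10) were infected with 100 CCID50 of virus, and serial compound dilutions were added at infection. Plates were incubated at 37 °C for 3 days, until complete CPE appeared in untreated virus controls.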

[6] = tested on: Feline infectious peritonitis virus; experiment: Antiviral activity against Feline Infectious peritonitis virus infected cat CRFK cells assessed as reduction of virus-induced cytopathic effect after 3 days by colorimetric formazan-based MTS assay; assay type: functional, organism-based; conditions: Alphacoronavirus 1, CRFK, 72 h; procedure, shortened: as §1
[7] = Cytotoxicity against Felis catus (cat) CRFK cells assessed as change in cellular morphology; assay type: cell-based; conditions: crfk; procedure, shortened: as §3
[8] = Inhibition of beta lactamase assessed as increase in time taken for iodine decolorization relative to control; design: concentration or dose not given beside the values; conditions: concentration not given here
[9] = Inhibition of beta lactamase assessed as time for decolorization of iodine (reference value: 79.5 secs)
CCRF-CEM = experiment: Cytotoxicity against Homo sapiens (human) CEM cells assessed as growth inhibition after 72 hr by coulter counter analysis; assay type: functional, cell-based
Procedure, shortened: (§5)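 Cells in growth medium were allowed to proliferate with variable compound amounts at 37 °C in a humidified CO2 atmosphere. Incubation ran 48 h for L1210, 72 h for CEM and 96 h for HeLa. Cells were then counted with a Coulter counter.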

L1210 = experiment: Cytotoxicity against Mus musculus (mouse) L1210 cells assessed as growth inhibition after 48 hr by coulter counter analysis; assay type: functional, cell-based; conditions: L1210, 48 h; procedure, shortened: as §5
Punta Toro virus = experiment: Antiviral activity against Punta Toro virus infected in African green monkey Vero cells assessed as reduction of virus-induced cytopathic effect after 3 days by colorimetric formazan-based MTS assay; assay type: functional, organism-based; conditions: 72 h; procedure, shortened: as §1
Coxsackievirus B4 [10] = experiment: Antiviral activity against Human coxsackievirus B4 infected African green monkey Vero cells assessed as reduction of virus-induced cytopathic effect after 3 days by colorimetric formazan-based MTS assay; assay type: functional, organism-based; conditions: Enterovirus B, 72 h; procedure, shortened: as §1
Respirovirus muris = experiment: Antiviral activity against Sendai virus infected African green monkey Vero cells assessed as reduction of virus-induced cytopathic effect after 3 days by colorimetric formazan-based MTS assay; assay type: functional, organism-based; conditions: 72 h
[11] = tested on: Mammalian orthoreovirus 1; experiment: Antiviral activity against Mammalian orthoreovirus 1 infected African green monkey Vero cells assessed as reduction of virus-induced cytopathic effect after 3 days by colorimetric formazan-based MTS assay; assay type: functional, organism-based; conditions: Mammalian orthoreovirus 1, Vero, 72 h; procedure, shortened: as §4
Human respirovirus 3 = experiment: Antiviral activity against Human parainfluenza virus 3 infected African green monkey Vero cells assessed as reduction of virus-induced cytopathic effect after 3 days by colorimetric formazan-based MTS assay; assay type: functional, organism-based; conditions: Human respirovirus 3, Vero, 72 h; procedure, shortened: as §4
[12] = Cytotoxicity against Chlorocebus aethiops (African green monkey) Vero cells assessed as change in cellular morphology; assay type: cell-based; conditions: chlorocebus sabaeus
[13] = tested on: Respiratory syncytial virus; experiment: Antiviral activity against Respiratory syncytial virus infected human HeLa cells assessed as reduction of virus-induced cytopathic effect after 3 days by colorimetric formazan-based MTS assay; assay type: functional, organism-based; conditions: 72 h; procedure, shortened: as §1
[14] = tested on: Vesicular stomatitis virus; experiment: Antiviral activity against Vesicular stomatitis virus infected human HeLa cells assessed as reduction of virus-induced cytopathic effect after 3 days by colorimetric formazan-based MTS assay; assay type: functional, organism-based; conditions: 72 h; procedure, shortened: as §1
Coxsackievirus B4 [15] = experiment: Antiviral activity against Human coxsackievirus B4 infected human HeLa cells assessed as reduction of virus-induced cytopathic effect after 3 days by colorimetric formazan-based MTS assay; assay type: functional, organism-based; conditions: Enterovirus B, 72 h; procedure, shortened: as §1
[16] = (§6) Cytotoxicity against Homo sapiens (human) HeLa cells assessed as change in cellular morphology; assay type: cell-based; conditions: HeLa cells; procedure, shortened: as §3
HeLa = experiment: as §6; assay type: cell-based; conditions: hela; procedure, shortened: as §3
Candida albicans = experiment: Antifungal activity against Candida albicans assessed as growth inhibition at 50 ug/ml by cup-plate method (reference value: 8 to 10 mm); assay type: functional; conditions: read-out: DIZ
Aspergillus niger = experiment: Antifungal activity against Aspergillus niger assessed as growth inhibition at 50 ug/ml by cup-plate method (reference value: 8 to 10 mm); assay type: functional; conditions: read-out: DIZ
Salmonella typhi = experiment: Antibacterial activity against Salmonella enterica subsp. enterica serovar Typhi assessed as growth inhibition at 50 ug/ml by cup-plate method (reference value: 8 to 10 mm); assay type: functional; conditions: read-out: DIZ
Proteus vulgaris = experiment: Antibacterial activity against Proteus vulgaris assessed as growth inhibition at 50 ug/ml by cup-plate method (reference value: 8 to 10 mm); assay type: functional; conditions: read-out: DIZ
Escherichia coli = experiment: Antibacterial activity against Escherichia coli assessed as growth inhibition at 50 ug/ml by cup-plate method (reference value: 8 to 10 mm); assay type: functional; conditions: read-out: DIZ
Bacillus subtilis = experiment: Antibacterial activity against Bacillus subtilis assessed as growth inhibition at 50 ug/ml by cup-plate method (reference value: 8 to 10 mm); assay type: functional; conditions: read-out: DIZ
Klebsiella pneumoniae = experiment: Antibacterial activity against Klebsiella pneumoniae assessed as growth inhibition at 50 ug/ml by cup-plate method (reference value: 8 to 10 mm); assay type: functional; conditions: read-out: DIZ
Staphylococcus aureus = experiment: Antibacterial activity against Staphylococcus aureus assessed as growth inhibition at 50 ug/ml by cup-plate method (reference value: 8 to 10 mm); assay type: functional; conditions: read-out: DIZ

Compound: O=c1[nH]c(=O)n([C@H]2C[C@H](O)[C@@H](CO)O2)cc1/C=C/Br [BRIVUDINE]
- EC50 (Human alphaherpesvirus 1 [1]): > 250 µM
- EC50 [2]: > 250 µM
- EC50 (Vaccinia virus): 29 µM
- MCC [3]: > 250 µM

Compound: Nc1ccn(C[C@@H](CO)OCP(=O)(O)O)c(=O)n1 [CIDOFOVIR]
- EC50 (Human alphaherpesvirus 1 [4]): 5 µM
- EC50 (Human alphaherpesvirus 1 [1]): 6 µM
- EC50 [2]: > 250 µM
- EC50 (Human alphaherpesvirus 2): 1.5 µM
- MCC [3]: > 250 µM

Compound: CC(N)C12CC3CC(CC(C3)C1)C2 (stereo unspecified) [RIMANTADINE]
- EC50 (Influenza B virus): > 100 µM
- EC50 (Influenza A virus H3N2): 0.08 µM
- EC50 (Influenza A virus): 24.2 µM
- MCC [5]: 500 µM
- CC50 (MDCK): 259 µM

Compound: CCN(CC)CN1C(=O)/C(=N/NC(=S)Nc2ccc(OC)cc2)c2cc(Cl)ccc21
- EC50 (Influenza B virus): > 0.8 µM
- EC50 (Influenza A virus H3N2): > 0.8 µM
- EC50 (Human alphaherpesvirus 1 [4]): > 20 µM
- EC50 (Felid alphaherpesvirus 1): > 0.8 µM
- EC50 [6]: > 0.8 µM
- CC50 [7]: 3.6 µM
- inhibition [8]: 52.6%
- TIME [9]: 0.0466 h
- IC50 (CCRF-CEM): 6.9 µM
- IC50 (L1210): 11 µM
- EC50 (Influenza A virus): > 0.8 µM
- MCC [5]: ≥ 0.8 µM
- CC50 (MDCK): 11.1 µM
- EC50 (Punta Toro virus): > 0.8 µM
- EC50 (Coxsackievirus B4 [10]): > 0.8 µM
- EC50 (Respirovirus muris): > 0.8 µM
- EC50 [11]: > 0.8 µM
- EC50 (Human respirovirus 3): > 0.8 µM
- MCC [12]: 4 µM
- EC50 [13]: > 0.8 µM
- EC50 [14]: > 0.8 µM
- EC50 (Coxsackievirus B4 [15]): > 0.8 µM
- MCC [16]: 4 µM
- CC50 (HeLa): 13.2 µM
- EC50 (Human alphaherpesvirus 1 [1]): > 20 µM
- EC50 [2]: > 20 µM
- EC50 (Vaccinia virus): > 20 µM
- EC50 (Human alphaherpesvirus 2): > 20 µM
- MCC [3]: 100 µM
- zone of inhibition at 50 µg/mL (Candida albicans): 11 mm
- zone of inhibition at 50 µg/mL (Aspergillus niger): 11 mm
- zone of inhibition at 50 µg/mL (Salmonella typhi): 21 mm
- zone of inhibition at 50 µg/mL (Proteus vulgaris): 21 mm
- zone of inhibition at 50 µg/mL (Escherichia coli): 11 mm
- zone of inhibition at 50 µg/mL (Bacillus subtilis): 11 mm
- zone of inhibition at 50 µg/mL (Klebsiella pneumoniae): 11 mm
- zone of inhibition at 50 µg/mL (Staphylococcus aureus): 11 mm
